Results from ChEMBL document CHEMBL6115033, “Discovery of a Pyrazolopyridinone-Based MYC Inhibitor That Selectively Engages Intracellular c-MYC and Disrupts MYC-MAX Heterodimerization” (J Med Chem, 2025).
Active and inactive are the calls of the source. The calls are words filed in the database; no cut-off is given here.

Columns and labels:
[1] = Antiproliferative activity against tetracycline-treated human P493-6 cells expressing MYC assessed as inhibition of cell proliferation incubated for 96 hrs by cell titer glo assay; format: functional, cell-based; conditions: P493-6, 96 h
How it was run: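 P493-6 cells (3000/well, RPMI) were seeded overnight at 37 °C, then given compounds at final 0.14–100 µM for 96 h. MYC-off cells were pretreated with 0.1 µg/mL tetracycline for 72 h. Read-out was CellTiter-Glo luminescence after equilibration to room temperature. IC50 was determined in high-MYC and MYC-off cells.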

P493-6 [2] = experiment: Antiproliferative activity against human P493-6 cells expressing MYC assessed as inhibition of cell proliferation at 25 uM incubated for 96 hrs by cell titer glo assay; format: functional, cell-based
How it was run: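 P493-6 cells, either untreated (high MYC) or MYC-off after 0.1 µg/mL tetracycline for 72 h, were exposed to 25 µM for 96 h. Read-out was % survival by CellTiter-Glo luminescence. Mean ± SD, n = 6, unpaired t-test.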

[3] = target: Myc proto-oncogene protein (Homo sapiens) (UniProt P01106); experiment: Binding affinity to MYC in human P493-6 cells assessed as induction of destabilization at 10 to 50 uM measured for 2 hr by CETSA analysis; format: cell-based; conditions: DESTABILISER, dose 10-50 µM
Sequence of Myc proto-oncogene protein (Homo sapiens) (P01106 whole entry): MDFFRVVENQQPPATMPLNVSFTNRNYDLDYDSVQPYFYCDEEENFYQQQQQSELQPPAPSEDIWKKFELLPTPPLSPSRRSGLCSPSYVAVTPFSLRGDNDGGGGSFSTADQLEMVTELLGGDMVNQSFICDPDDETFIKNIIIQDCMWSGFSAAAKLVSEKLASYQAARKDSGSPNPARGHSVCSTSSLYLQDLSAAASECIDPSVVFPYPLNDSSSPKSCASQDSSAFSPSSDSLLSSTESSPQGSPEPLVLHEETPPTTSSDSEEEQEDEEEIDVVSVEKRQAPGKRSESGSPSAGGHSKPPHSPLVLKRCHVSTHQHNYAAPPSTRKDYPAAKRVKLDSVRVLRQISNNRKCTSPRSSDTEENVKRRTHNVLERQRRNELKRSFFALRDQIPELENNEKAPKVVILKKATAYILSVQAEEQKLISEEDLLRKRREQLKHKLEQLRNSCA

[4] = target: T1, c-Myc/c-Max (Homo sapiens) (UniProt P01106+P61244); experiment: Disruption of MYC-MAX interaction in human P493-6 cells at 25 uM incubated for 3 to 12 hrs by Western blot analysis; format: cell-based; conditions: time 3-12 hrs
T1 sequence (P01106 whole entry): as above
T1 sequence (P61244 2-160 partner limits assumed): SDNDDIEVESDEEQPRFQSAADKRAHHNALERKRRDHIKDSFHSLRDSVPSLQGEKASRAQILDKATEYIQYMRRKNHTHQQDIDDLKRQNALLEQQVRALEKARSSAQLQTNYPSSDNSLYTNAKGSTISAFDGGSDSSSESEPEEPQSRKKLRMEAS
How it was run: (§1)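 Cells were given 25 µM or DMSO for 0, 3, 5 and 12 h. Cytoplasmic and nuclear lysate fractions were pooled. 2 mg protein was immunoprecipitated with MYC antibody overnight, then protein A/G beads for 4 h at 4 °C. Bound MAX was detected by western blot and quantified relative to MYC; MAX input was also measured.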

[5] = target: T1, c-Myc/c-Max (Homo sapiens); experiment: Disruption of MYC-MAX interaction in human MDA-MB-468 cells at 25 uM incubated for 3 to 12 hrs by immunofluorescence analysis; format: cell-based; conditions: time 3-12 hrs
[6] = target: T1, c-Myc/c-Max (Homo sapiens); experiment: Disruption of MYC-MAX heterodimerization in human MDA-MB-468 cells incubated for 12 hrs; format: cell-based; how it was run: as §1
P493-6 [7] = experiment: Downregulation of MYC level in human P493-6 cells measured at 20 to 60 mins by Western blot analysis; format: functional, cell-based; conditions: time 20-60 min
How it was run: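 Cells were pretreated with 25 µM or DMSO for 3 h, then given 50 µg/mL cycloheximide for the indicated times. MYC was measured by western blot, and half-life came from a one-phase exponential decay fit.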

MDA-MB-468 [8] = experiment: Downregulation of MYC level in human MDA-MB-468 cells at 25 uM by Western blot analysis; format: functional, cell-based; conditions: time 9-24 hrs
How it was run: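 MDA-MB-468 cells were exposed to 25 µM over a time course of up to 24 h. MYC and FBXW7 were read by western blot.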

MDA-MB-468 [9] = experiment: Downregulation of CDK1 mRNA expression in human MDA-MB-468 cells at 25 uM incubated for 12 hrs by qRT-PCR analysis; format: functional, cell-based
How it was run: (§2)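 Cells (500,000/well) were cultured with or without 25 µM for the indicated time. Total RNA was extracted with TRIzol and reverse-transcribed. qPCR used SYBR green with target-gene primers, reported as ΔΔCT.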

MDA-MB-468 [10] = experiment: Downregulation of CDC25A mRNA expression in human MDA-MB-468 cells at 25 uM incubated for 12 hrs by qRT-PCR analysis; format: functional, cell-based; how it was run: as §2
MDA-MB-468 [11] = experiment: Downregulation of E2F1 mRNA expression in human MDA-MB-468 cells at 25 uM incubated for 12 hrs by qRT-PCR analysis; format: functional, cell-based; how it was run: as §2
P493-6 [12] = experiment: Downregulation of CCNA2 mRNA expression in human P493-6 cells at 25 uM incubated for 12 hrs by qRT-PCR analysis; format: functional, cell-based; how it was run: as §2
P493-6 [13] = experiment: Downregulation of E2F2 mRNA expression in human P493-6 cells at 25 uM incubated for 12 hrs by qRT-PCR analysis; format: functional, cell-based; how it was run: as §2
MDA-MB-468 [14] = experiment: Downregulation of CDK2 mRNA expression in human MDA-MB-468 cells at 25 uM incubated at 48 hrs by qRT-PCR analysis; format: functional, cell-based; how it was run: as §2
MDA-MB-468 [15] = experiment: Downregulation of CDK1 mRNA expression in human MDA-MB-468 cells at 25 uM incubated at 48 hrs by qRT-PCR analysis; format: functional, cell-based; how it was run: as §2
MDA-MB-468 [16] = experiment: Downregulation of CDC25A mRNA expression in human MDA-MB-468 cells at 25 uM incubated at 48 hrs by qRT-PCR analysis; format: functional, cell-based; how it was run: as §2
MDA-MB-468 [17] = experiment: Downregulation of CDC25C mRNA expression in human MDA-MB-468 cells at 25 uM incubated at 48 hrs by qRT-PCR analysis; format: functional, cell-based; how it was run: as §2
[18] = Induction of apoptosis in human P493-6 cells assessed as viable cells at 50 uM incubated for 24 hrs by Annexin V/PI staining based flow cytometry analysis (reference value: 90.8%); format: functional; conditions: read-out: Activity
MCF7 = experiment: Induction of apoptosis in human MCF7 cells cultured as 3D spheroids assessed as inhibition of cell growth incubated for 5 days; format: functional, cell-based; conditions: time 5.0 day
How it was run: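 Cells plated at 4000 per well in low-attachment 24-well plates and grown in Mammocult medium for 48 h to form mammospheres. Spheres then exposed to 25 uM compound for 5 days, with untreated control wells. Read-out was imaging of the mammospheres formed.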

[19] = Toxicity in mouse implanted with human MDA-MB-468 cells assessed as change in body weight at 10 mg/kg, po; format: organism-based; conditions: in vivo
P493-6 [20] = experiment: Induction of apoptosis in human P493-6 cells assessed as effect on PARP level at 50 uM incubated for 24 hrs
P493-6 [21] = experiment: Induction of apoptosis in human P493-6 cells assessed as effect on caspase-3 level at 50 uM incubated for 24 hrs
[22] = target: T1, c-Myc/c-Max (Homo sapiens); experiment: Disruption of MYC-MAX interaction in human MDA-MB-468 cells at 25 uM incubated for 12 hrs by proximity ligation assay
MDA-MB-468 [23] = experiment: Induction of apoptosis in human MDA-MB-468 cells assessed as effect on cleaved PARP level at 50 uM incubated for 24 hrs
[24] = target: Myc proto-oncogene protein (Homo sapiens) (UniProt P01106); experiment: Binding affinity to MYC in human P493-6 cells assessed as thermal stabilization by measuring melting temperature at 25 uM measured for 2 hrs by CETSA analysis
MDA-MB-468 [25] = experiment: Antitumor activity against human MDA-MB-468 cells xenografted in mouse assessed as upregulation of caspase-3 expression at 10 mg/kg, sc measured at 14 to 26 days by IHC analysis; conditions: time 14-26 day

## N#Cc1cc2c(-c3ccc(Cl)cc3)nn(-c3ccccc3)c2[nH]c1=O
[1]
  IC50: 58.9 µM
P493-6 [2]
  Activity: Active
[3]
  Activity: Active
[4]
  Activity: Active
[5]
  Activity: Active
[6]
  Activity: Active
P493-6 [7]
  Activity: Active
MDA-MB-468 [8]
  Activity: Time-dependent-effect
MDA-MB-468 [9]
  Activity: Active
MDA-MB-468 [10]
  Activity: Active
MDA-MB-468 [11]
  Activity: Active
P493-6 [12]
  Activity: Active
P493-6 [13]
  Activity: Active
MDA-MB-468 [14]
  Activity: Active
MDA-MB-468 [15]
  Activity: Active
MDA-MB-468 [16]
  Activity: Active
MDA-MB-468 [17]
  Activity: Active
[18]
  viability at 50 µM: 77.2%
MCF7
  Activity: Active
[19]
  Activity: Non-toxic
P493-6 [20]
  Activity: Active
P493-6 [21]
  Activity: Active
[22]
  Activity: Active
MDA-MB-468 [23]
  Activity: Active
[24]
  Tm: 35 °C
MDA-MB-468 [25]
  Activity: Active
